# bIAP act – bovine intestinal alkaline phosphatase activators, primary screen, biochemical, bovine IAP, CDP-star luminescence; activation factor at 20 µM; alkaline phosphatase, intestinal [Bos taurus]; actives 0.17% (n = 200,000); purified bovine IAP, 30 min; active compounds read high; fold of DMSO-control signal, blank-subtracted; AID 1016, 2008;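 active = activation factor of 2 or more at 20 µM, a signal rise over negative controls twice the positive control's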
# hIAP act – human IAP activators, primary screen, biochemical, luminescence, uHTS; Intestinal-type alkaline phosphatase (Homo sapiens), P09923; purified human IAP, CDP-Star luminescence, 30 min; active compounds read high; 1 = vehicle-only enzyme, 0 = enzyme-free background; activation factor at 10 µM; actives 0.16% (n = 330,000); AID 2524, 2010;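 active = activation factor of the enzyme at least 2-fold when tested at 20 µM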
# Target sequence (P09923 whole entry, looked up): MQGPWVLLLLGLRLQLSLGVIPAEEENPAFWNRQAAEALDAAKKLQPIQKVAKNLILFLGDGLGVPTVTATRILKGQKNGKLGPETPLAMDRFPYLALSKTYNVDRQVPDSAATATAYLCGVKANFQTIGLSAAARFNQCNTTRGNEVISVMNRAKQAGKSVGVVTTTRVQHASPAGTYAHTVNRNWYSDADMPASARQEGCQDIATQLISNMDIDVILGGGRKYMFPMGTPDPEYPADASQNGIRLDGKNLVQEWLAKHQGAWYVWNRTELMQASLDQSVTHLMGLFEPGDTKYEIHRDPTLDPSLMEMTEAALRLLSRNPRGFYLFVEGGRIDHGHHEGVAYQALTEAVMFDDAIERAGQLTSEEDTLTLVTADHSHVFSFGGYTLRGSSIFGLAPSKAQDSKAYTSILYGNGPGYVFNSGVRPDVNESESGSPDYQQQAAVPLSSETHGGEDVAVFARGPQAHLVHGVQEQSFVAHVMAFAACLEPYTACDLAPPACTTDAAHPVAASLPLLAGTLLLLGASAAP
# bIAP inh – bovine intestinal alkaline phosphatase inhibitors, primary screen, selectivity assay for TNAP inhibitor project, biochemical, bovine IAP, CDP-star luminescence | alkaline phosphatase, intestinal [Bos taurus] | purified bovine IAP, 30 min | inhibition, % at 20 µM | 190,000 tested, under 10 active | AID 1019, 2008;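 active = over 50% inhibition of intestinal alkaline phosphatase at 20 µM in the single-dose screen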
#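 Incubation: 30 min reaction at room temperature / Material: purified bovine intestinal alkaline phosphatase (IAP) enzyme / Input: enzyme at 1/65,000,000 dilution / Dosing: 20 µM single dose / Signal: CDP-star luminescence signal / Reagent: CDP-star chemiluminescent phosphatase substrate, 30 µM final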
# mIAP block – inhibitors of mouse IAP, primary screen, biochemical, luminescence, uHTS; intestinal alkaline phosphatase [Mus musculus]; purified mouse IAP, CDP-Star luminescence, 30 min; inhibition, % at 10 µM; actives 0.2% (n = 330,000); AID 2806, 2010;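 active = inhibition of at least 40% at 10 µM in the primary screen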
# mIAP act – activators of mouse IAP, primary screen, biochemical, luminescence, uHTS; intestinal alkaline phosphatase [Mus musculus]; muIAP, CDP-Star luminescence, 30 min; active compounds read high; 1 = vehicle-only enzyme signal, 0 = enzyme-free wells; activation factor at 10 µM; actives 0.24% (n = 330,000);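 active = activation factor of at least 2 at 20 µM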
#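 System: mouse IAP enzyme. Reagent: CDP-Star chemiluminescent phosphatase substrate. Benchmarks: DMSO wells, no-enzyme wells. Times: 30 min enzyme-substrate-compound incubation at room temperature. Detection: luminescence from enzymatic CDP-Star hydrolysis. Doses: test compounds delivered from DMSO solution.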
# hIAP inh – human IAP inhibitors, primary screen, biochemical, luminescence, uHTS. Intestinal-type alkaline phosphatase (Homo sapiens), P09923. purified IAP, CDP-Star luminescence, 30 min. inhibition, % at 10 µM. actives 0.12% (n = 330,000);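 active = inhibition reaching a set limit with compound at 10 µM in the primary screen, cut at about 35% in these data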
# mIAP inh confirm – inhibitors of mouse IAP, confirmation, biochemical, luminescence, single concentration | shares compounds with mIAP block | purified mouse IAP, CDP-Star luminescence, 30 min | inhibition, % at 10 µM | actives 4.7% (n = 11,000);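 active = inhibition of at least 40% at 10 µM in either of the two replicates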
# A number is an active result; n = inactive; x = no result given. An excerpt weighted towards active compounds, which were near 0.77% of everything screened.
SMILES,bIAP act,hIAP act,bIAP inh,mIAP block,mIAP act,hIAP inh,mIAP inh confirm
Cc1cc(NC(=O)Nc2ccc(Cl)c(Cl)c2)n(-c2ccccc2)n1,x,n,x,n,4.27,n,n
Nc1ncc2c(n1)-c1ccccc1CC2,n,n,n,n,n,n,x
C[C@@H]1O[C@@H](O[C@H]2[C@H](O)[C@@H](O)[C@H](Oc3c(-c4ccc(O)c(O)c4)oc4cc(O)cc(O)c4c3=O)O[C@@H]2CO)[C@H](O)[C@H](O)[C@H]1O,x,n,x,57.7,n,n,48.0
CC(C)C(C(=O)O)N1C(=O)/C(=C/C=C/c2ccco2)SC1=S (stereo not drawn),n,n,n,65.9,n,n,73.6
O=C(CCl)Nc1nc(-c2ccco2)c(-c2ccco2)s1,n,n,n,77,n,n,74
O=S(=O)(NCc1nnc2c(C(F)(F)F)cc(Cl)cn12)c1ccccc1,x,n,x,n,n,n,x
O=C(/C=C\c1ccco1)NC(=S)Nc1ccccc1O,x,n,x,59,n,n,72
C=CCn1cc(CN2CCC(C(=O)Nc3cccc(-c4cccc(F)c4)c3)CC2)c(C)n1,x,n,x,n,2.49,n,n
COc1ccc(C(=O)NCCCn2ccnc2)cc1,n,n,n,n,n,n,x
CCCOC(=O)c1ccc(Oc2c(-c3ccc(OC)cc3O)n[nH]c2C)cc1,n,n,n,n,n,n,x
C=CCN(c1ccccc1)S(=O)(=O)c1cccc(C(=O)Nc2ccc(N3CCOCC3)cc2)c1,x,n,x,n,n,n,x
CCN1C(=O)/C(=C2\SC(=S)N(NC(=O)c3cccnc3)C2=O)c2ccccc21,x,n,x,48.6,n,n,64.1
Cc1nnc(NCc2ccccc2)c2ccccc12,x,n,x,n,n,n,x
COc1ccc(NC(=O)Nc2ccc3c(c2)C(=O)N([C@H](C)CO)C[C@H](C)[C@@H](CN(C)S(=O)(=O)c2ccc(F)cc2)O3)cc1,x,n,x,n,2.85,n,n
O=C(O)COc1ccc2c3c(c(=O)oc2c1)CCCC3,n,n,n,n,n,n,x
CC(/C=N/n1c(-c2ccco2)n[nH]c1=S)=C\c1ccco1,n,n,n,49.9,n,n,51.7
O=C1/C(=C/C=C/c2ccco2)SC(=S)N1c1ccc(O)cc1,x,n,x,79.5,n,n,77.0
COc1ccccc1CC(=O)Nc1ccc(S(=O)(=O)N2CCOCC2)cc1,x,n,x,n,n,n,x
COCC(=O)NC1CC2CCCC(C1)N2Cc1ccccc1 (stereo not drawn),n,n,n,n,n,n,x
CCN(CC)CCNC(=O)c1ccc(NC(=O)Nc2cccc3ccccc23)cc1,x,n,x,n,3.14,n,n
CN(C(=O)c1ccncc1)c1ccccc1,x,n,x,n,n,n,x
CN(CCc1ccccc1)C(=O)c1cccc(NC(=O)Cc2cccc([N+](=O)[O-])c2)c1,x,n,x,n,n,n,x
Cc1cc(-c2ccccc2)n(-c2ccccc2)n1,x,n,x,72.5,n,n,85.4
CCc1ccc(NC(=O)Nc2ccc3c(c2)N(C)C(=O)CS3)cc1,n,n,n,n,2.87,n,n
Cc1cc(Nc2ccc(O)cc2)ccc1N,x,n,x,n,n,n,x
SMILES,bIAP act,hIAP act,bIAP inh,mIAP block,mIAP act,hIAP inh,mIAP inh confirm
O=C(Nc1ccccc1)Nc1csc2ccccc12,x,n,x,n,3.2,n,n
O=C1C=C(O)c2c(O)cc(O)c(O)c2C1=O,x,n,x,69.0,n,n,55.4
Oc1ccc(Cl)cc1-c1cc(-c2ccco2)[nH]n1,n,n,n,79.9,n,n,80.3
N#C/C(=C\c1coc2ccc(O)cc2c1=O)C(=O)Nc1nc2ccccc2s1,x,n,x,60.4,n,n,63.6
CC(C)(C)c1ccc(S(=O)(=O)N2CCN(CC(=O)NC(=O)NC3CCCCC3)CC2)cc1,x,n,x,n,n,n,x
Cc1ccc(NC(=O)c2cc(C)nc3ccccc23)c(C)c1,x,n,x,n,n,n,x
CC(C)(C)n1nc2c(c1NC(=O)c1c(F)cccc1F)CS(=O)(=O)C2,x,n,x,n,n,n,x
CC(C(=O)O)N1C(=O)/C(=C/C=C/c2ccco2)SC1=S (stereo not drawn),n,n,n,53.6,n,n,57.9
O=c1c(OC2OC(CO)C(O)C(O)C2OC2OC(CO)C(O)C(O)C2O)c(-c2ccc(O)cc2)oc2cc(O)cc(O)c12 (stereo not drawn),x,n,x,43.3,n,n,55.4
Cc1noc(C)c1COc1ccc(C(=O)N2CCCC(C(N)=O)C2)cc1 (stereo not drawn),x,n,x,n,n,n,x
O=C(Nc1ccc(-n2ccc(C(F)(F)F)n2)cc1)Nc1cccc(Cl)c1,x,n,x,n,2.78,n,n
O=C(Nc1ccc(F)cc1)Nc1cc(OCC(F)(F)F)cc(OCC(F)(F)F)c1,n,n,n,n,4.56,n,n
NS(=O)(=O)c1ccc(NC(=S)NC(=O)/C=C/c2ccco2)cc1,n,n,n,91,n,n,77
O=C1C=C(c2cccc(Br)c2)C[C@@H](c2ccc(Cl)cc2)C1,x,n,x,n,n,n,x
Cc1cc(NC(=O)CSc2ncnc3sccc23)no1,n,n,n,n,n,n,x
CCCc1cc(C(=O)OCC(=O)N2CCN(c3ccc(OC)cc3)CC2)sc1C,x,n,x,n,n,n,x
Cc1cc(C)cc(NC(=O)Nc2ccc3c(c2)N(C)C(=O)CS3)c1,n,n,n,n,3.98,n,n
CC1CCN(C(=O)COC(=O)C2CCN(S(=O)(=O)c3ccc4c(c3)OCCO4)CC2)CC1,x,n,x,n,n,n,x
O=C1/C(=C\c2ccco2)SC(=S)N1c1ccc(O)cc1,n,n,n,77.8,n,n,77.3
COc1ccccc1OCCC(=O)OCC(=O)Nc1ccc(Br)cc1F,n,n,n,n,n,n,x
CCc1sc(C(=O)NNC(=O)c2cncc(Br)c2)cc1C,x,n,x,n,n,n,x
O=C(N/N=C/c1cc2c(cc1[N+](=O)[O-])OCO2)c1ccccn1,x,n,x,40.0,n,n,58.2
Cc1ccc(NC(=O)c2ccc(F)cc2F)cc1NS(C)(=O)=O,x,n,x,n,n,n,x
Cc1oc2c(C)c3oc(=O)c(CCC(=O)NCCCn4ccnc4)c(C)c3cc2c1C,x,n,x,n,n,n,x
Cc1cccc(N(Cc2ccccc2)C(=O)c2ccccc2S(C)(=O)=O)c1,x,n,x,n,n,n,x
CCOc1ccc(Br)cc1S(=O)(=O)Nc1cccc(S(=O)(=O)Nc2ccccc2C(=O)O)c1,x,n,x,n,n,n,x
